≈ marks a conversion by molar mass, not a printed value. Calls of active or inactive are those of the source. The rule behind the calls is not given here.
Assays:
[1] = tested on: Mycobacterium tuberculosis; test: Bactericidal activity against non-replicating Mycobacterium tuberculosis H37Rv Wayne model under hypoxic/oxygen depleted conditions assessed as log reduction at 10 ug/ml after 4 days by serial dilution assay; type: functional
Outline: (§1)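 Wayne hypoxia model. A mid-log 7H9 culture was diluted to about 10^5 cfu/mL, and 10 mL was sealed in 20 mL headspace vials. Vials were stirred slowly at 37 °C for 20–22 days, until methylene blue indicator (1.5 µg/mL) decolorized. Drug was then injected through the septum, and vials were incubated 4 more days at 37 °C. Tests were run in duplicate, with CFU counted on 7H10 agar plates.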

Rattus norvegicus [2] = test: Clearance in Sprague-Dawley rat at 10 mg/kg, po; type: ADME, organism-based; parameters: dose 10 mg/kg, route oral; conditions: in vivo
Outline: (§2)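 Male Sprague–Dawley rats (250 ± 25 g) each received a single oral dose of 10 mg/kg or an intravenous dose of 1 mg/kg. Plasma concentration–time profiles were obtained with three rats per time point. Parameters were calculated with a two-compartmental model, and values are averages of three rats. Cmax is given as mean ± SEM.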

[3] = tested on: Trichophyton mentagrophytes; test: Antifungal activity against Trichophyton mentagrophytes at 50 ug/ml; type: functional, organism-based
[4] = tested on: Mycobacterium tuberculosis H37Rv; test: Inhibition of Mycobacterium tuberculosis H37Rv ATP synthase assessed as reduction in total ATP content at 50 ug/ml after 18 hrs by bead-vortexing settling method
Outline: (§3)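 H37Rv was declumped by bead-vortexing and settling, adjusted to McFarland 1, then diluted 100-fold. Portions of 1 mL in tubes with 0.5 mm glass beads were exposed to compound for 18 h at 37 °C. Samples were heated 8–10 min, chilled on ice, and bead-beater lysed. Cleared lysate ATP was measured by luciferase assay.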

[5] = tested on: Mycobacterium tuberculosis; test: Bactericidal activity against non-replicating Mycobacterium tuberculosis H37Rv Wayne model under hypoxic/oxygen depleted conditions assessed as log reduction after 4 days by serial dilution assay; type: functional; outline: as §1
Candida albicans = test: Antifungal activity against Candida albicans at 50 ug/ml; type: functional, organism-based
Aspergillus fumigatus = test: Antifungal activity against Aspergillus fumigatus at 50 ug/ml; type: functional, organism-based
[6] = Tmax in Sprague-Dawley rat at 10 mg/kg, po; type: ADME, organism-based; parameters: dose 10 mg/kg, route oral; conditions: in vivo; outline: as §2
[7] = Cmax in Sprague-Dawley rat at 1 mg/kg, iv; type: ADME, organism-based; parameters: dose 1 mg/kg, route intravenous; conditions: in vivo; outline: as §2
[8] = Selectivity ratio of IC50 for Mycobacterium smegmatis TMC 607 ATP synthase to IC50 for Swiss mouse liver ATP synthase
[9] = Clearance in Sprague-Dawley rat at 1 mg/kg, iv; type: ADME, organism-based; parameters: dose 1 mg/kg, route intravenous; conditions: in vivo; outline: as §2
Staphylococcus aureus = test: Antibacterial activity against Staphylococcus aureus ATCC 25923 at 50 ug/ml; type: functional, organism-based
[10] = tested on: Mycobacterium tuberculosis; test: Antimycobacterial activity against Mycobacterium tuberculosis H37Rv infected in mouse chronic TB model assessed as survival rate at 173 umol/kg administered via esophageal cannula 6 times a week for 4 weeks relative to untreated control; type: functional
Outline: (§4)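 Male Balb/C mice (8–10 weeks, 18–20 g), ten per group, were infected intravenously with 5 × 10^6 CFU H37Rv in 0.2 mL. Dosing by gavage began on day 1, six times weekly for 4 weeks, with the last dose on day 28. Survival was followed to day 30. Survivors were sacrificed on day 30, and lung and spleen homogenates were plated on 7H10/OADC at 37 °C for 4–6 weeks. Results were compared with an untreated infected group.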

[11] = Elimination half life in Sprague-Dawley rat at 1 mg/kg, iv; type: ADME, organism-based; parameters: dose 1 mg/kg, route intravenous; conditions: in vivo, read-out: beta t1/2 (converted); outline: as §2
[12] = Selectivity index, ratio of CC50 for African green monkey Vero cells to MIC100 for Mycobacterium tuberculosis H37Rv; type: toxicity, cell-based; conditions: read-out: Selectivity Index
Outline: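 Selectivity index is CC50 from the Vero resazurin assay divided by the agar-dilution MIC against H37Rv.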

[13] = tested on: Mycobacterium tuberculosis H37Rv; test: Inhibition of Mycobacterium tuberculosis H37Rv ATP synthase assessed as reduction in total ATP content at 12.5 ug/ml after 18 hrs by bead-vortexing settling method; outline: as §3
[14] = Elimination half life in Sprague-Dawley rat at 10 mg/kg, po; type: ADME, organism-based; parameters: dose 10 mg/kg, route oral; conditions: in vivo, read-out: beta t1/2 (converted); outline: as §2
[15] = Inhibition of Swiss mouse liver ATP synthase after 1 hr
Outline: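 Liver mitochondria came from an overnight-fasted adult Swiss mouse, isolated by differential centrifugation in sucrose/Tris-MOPS/EGTA buffer pH 7.4 and assayed the same day. Mitochondria (100 µg) were stirred at room temperature with 100 µM compound in Tris/HCl, sucrose, 5 mM MgCl2 and 100 µM diadenosine pentaphosphate, pH 7.4. The reaction was started with 1 mM ADP, 20 mM Pi and 50 mM succinate, stopped after 1 h with EDTA-TCA, and ATP was read by luciferase.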

Candida parapsilosis = test: Antifungal activity against Candida parapsilosis ATCC 22019 at 50 ug/ml; type: functional, organism-based
[16] = tested on: Mycobacterium tuberculosis; test: Antimycobacterial activity against Mycobacterium tuberculosis H37Rv infected in mouse chronic TB model assessed as log reduction in spleen at 173 umol/kg administered via esophageal cannula 6 times a week for 4 weeks relative to untreated control; type: functional
[17] = tested on: Mycobacterium tuberculosis; test: Antimycobacterial activity against Mycobacterium tuberculosis H37Rv infected in mouse chronic TB model assessed as log reduction in lungs at 173 umol/kg administered via esophageal cannula 6 times a week for 4 weeks relative to untreated control; type: functional
Cryptococcus neoformans = test: Antifungal activity against Cryptococcus neoformans at 50 ug/ml; type: functional, organism-based
[18] = Tmax in Sprague-Dawley rat at 1 mg/kg, iv; type: ADME, organism-based; parameters: dose 1 mg/kg, route intravenous; conditions: in vivo; outline: as §2
[19] = AUC in Sprague-Dawley rat at 1 mg/kg, iv; type: ADME, organism-based; parameters: dose 1 mg/kg, route intravenous; conditions: plasma; outline: as §2
[20] = tested on: Mycobacterium tuberculosis; test: Antimycobacterial activity against Mycobacterium tuberculosis H37Rv infected in mouse chronic TB model assessed as log reduction in lungs at 87 umol/kg administered via esophageal cannula 6 times a week for 4 weeks relative to untreated control; type: functional
[21] = tested on: Mycobacterium tuberculosis; test: Antimycobacterial activity against Mycobacterium tuberculosis H37Rv infected in mouse chronic TB model assessed as survival rate at 87 umol/kg administered via esophageal cannula 6 times a week for 4 weeks relative to untreated control; type: functional; outline: as §4
Sporothrix schenckii = test: Antifungal activity against Sporothrix schenckii at 50 ug/ml; type: functional, organism-based
[22] = Oral bioavailability in Sprague-Dawley rat at 10 mg/kg; type: ADME, organism-based; conditions: in vivo; outline: as §2
[23] = tested on: Mycobacterium tuberculosis; test: Antimycobacterial activity against Mycobacterium tuberculosis H37Rv after 4 weeks by agar dilution assay; type: functional
Outline: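 Agar dilution method. DMSO stocks (5 mg/mL) were serially diluted in DMSO, and 0.1 mL of each was mixed into 1.9 mL Middlebrook 7H10 agar with OADC and set as slants. Each tube received about 10^5 bacilli from a 3-week Lowenstein–Jensen culture suspended in saline with 0.05% Tween-80. Tubes were incubated at 37 °C for 4 weeks. MIC was the lowest concentration with no visible growth.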

Rattus norvegicus [24] = test: AUC in Sprague-Dawley rat at 10 mg/kg, po; type: ADME, organism-based, Plasma; parameters: dose 10 mg/kg, route oral; conditions: in vivo; outline: as §2
[25] = Cytotoxicity against African green monkey Vero cells after 72 hrs yb resazurin assay; type: cell-based; conditions: chlorocebus sabaeus
Outline: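 Vero cells were seeded overnight in RPMI with 10% heat-inactivated FBS at 37 °C, 5% CO2. Cells were exposed in triplicate to concentrations from 100 to 1.56 µg/mL for 72 h. Resazurin (0.1%) was then added for 4–5 h, and fluorescence was read at ex 530/em 590 nm. CC50 was derived from the fluorescence plot.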

Rattus norvegicus [26] = test: Volume of distribution at steady state in Sprague-Dawley rat at 10 mg/kg, po; type: ADME, organism-based; parameters: dose 10 mg/kg, route oral; conditions: in vivo; outline: as §2
[27] = tested on: Mycobacterium tuberculosis; test: Antimycobacterial activity against Mycobacterium tuberculosis H37Rv infected in mouse chronic TB model assessed as log reduction in spleen at 87 umol/kg administered via esophageal cannula 6 times a week for 4 weeks relative to untreated control; type: functional
[28] = Cmax in Sprague-Dawley rat at 10 mg/kg, po; type: ADME, organism-based; parameters: dose 10 mg/kg, route oral; conditions: in vivo; outline: as §2
Pseudomonas aeruginosa = test: Antibacterial activity against Pseudomonas aeruginosa ATCC BAA-427 at 50 ug/ml; type: functional, organism-based
[29] = Volume of distribution at steady state in Sprague-Dawley rat at 1 mg/kg, iv; type: ADME, organism-based; parameters: dose 1 mg/kg, route intravenous; conditions: in vivo, read-out: Vdss; outline: as §2
Escherichia coli = test: Antibacterial activity against Escherichia coli ATCC 9637 at 50 ug/ml; type: functional, organism-based
[30] = Mean residence time in Sprague-Dawley rat at 10 mg/kg, po; type: ADME, organism-based; parameters: dose 10 mg/kg, route oral; conditions: in vivo; outline: as §2
[31] = Inhibition of Mycobacterium smegmatis TMC 607 ATP synthase incubated for 10 mins prior to NADH addition measured after 1 hr by luminescence assay; parameters: species or system Mycolicibacterium smegmatis
Klebsiella pneumoniae = test: Antibacterial activity against Klebsiella pneumoniae ATCC 27736 at 50 ug/ml; type: functional, organism-based
[32] = tested on: Mycobacterium tuberculosis; test: Bactericidal activity against non-replicating Mycobacterium tuberculosis H37Rv Wayne model under hypoxic/oxygen depleted conditions assessed as log reduction at 100 ug/ml after 4 days by serial dilution assay; type: functional; outline: as §1
[33] = tested on: Mycobacterium tuberculosis; test: Antimycobacterial activity against Mycobacterium tuberculosis H37Rv infected in mouse chronic TB model assessed as survival rate at 490 umol/kg administered via esophageal cannula 6 times a week for 4 weeks relative to untreated control; type: functional; conditions: 672 h; outline: as §4
[34] = tested on: Mycobacterium tuberculosis; test: Bactericidal activity against non-replicating Mycobacterium tuberculosis H37Rv Wayne model under hypoxic/oxygen depleted conditions assessed as log reduction at 50 ug/ml after 4 days by serial dilution assay; type: functional; outline: as §1

SMILES: CCN(CC)Cc1cc(N(c2cc(C)nc3cc(Cl)ccc23)S(=O)(=O)c2cccc(Cl)c2Cl)ccc1O
- log10CFU/ml [1]: 1.14
- CL (Rattus norvegicus [2]): 1 mL/min/kg
- Activity [3]: inactive
- inhibition [4]: 31%
- MIC100 [5]: 3.12 µg/mL (≈ 5.39 µM)
- Activity (Candida albicans): inactive
- Activity (Aspergillus fumigatus): inactive
- Tmax [6]: 0.5 h
- Cmax [7]: 2420 ng/mL
- Ratio IC50 [8]: > 155
- clearance [9]: 1.17 mL/min/kg
- Activity (Staphylococcus aureus): inactive
- Survival [10]: 60%
- half-life [11]: 8.84 h
- selectivity ratio [12]: > 96
- inhibition [13]: 60%
- half-life [14]: 4.2 h
- IC50 [15]: > 100000 nM
- Activity (Candida parapsilosis): inactive
- log10cfu [16]: 2.12
- log10cfu [17]: 2.12
- Activity (Cryptococcus neoformans): inactive
- Tmax [18]: 5 min
- AUC [19]: 16400 ng·h/mL
- log10cfu [20]: 1
- Survival [21]: 40%
- Activity (Sporothrix schenckii): inactive
- bioavailability [22]: 1.72%
- MIC100 [23]: 3.12 µg/mL (≈ 5.39 µM)
- AUC (Rattus norvegicus [24]): 2813 ng·h/mL
- CC50 at 72 h [25]: > 300 µg/mL
- Vdss (Rattus norvegicus [26]): 0.41 L/kg
- log10cfu [27]: 1
- Cmax [28]: 616 ng/mL
- Activity (Pseudomonas aeruginosa): inactive
- Vd [29]: 0.84 L/kg
- Activity (Escherichia coli): inactive
- MRT [30]: 6.69 h
- IC50 ([31]; read-out: IC50): 510 nM
- Activity (Klebsiella pneumoniae): inactive
- log10CFU/ml [32]: 2.34

SMILES: CC[C@@H](CO)NCCN[C@@H](CC)CO [ETHAMBUTOL]
- survival at 490 µmol/kg [33]: 90%

SMILES: Cc1ncc([N+](=O)[O-])n1CCO [METRONIDAZOLE]
- log10CFU/ml [34]: 1.16
- MIC100 [5]: inactive
- IC50 [31]: Not Active
